In brackets after ≈: the same amount, converted by molar mass.
What was measured:
Format in all cases: functional
Streptococcus pneumoniae [1] = experiment: Antimicrobial activity against Streptococcus pneumoniae isolate 3282 by agar dilution method
Streptococcus pneumoniae [2] = experiment: Antimicrobial activity against compound-intermediate Streptococcus pneumoniae by agar dilution method
Procedure, shortened: (§1)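 Agar dilution MIC on Mueller-Hinton agar with 5% sheep blood, inocula 10^4 CFU/spot; amoxicillin-clavulanate combined 1:2; S. pneumoniae ATCC 49619 quality control each run.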

Streptococcus pneumoniae [3] = experiment: Antimicrobial activity against Streptococcus pneumoniae isolate 3260 by agar dilution method
Streptococcus pneumoniae [4] = experiment: Antimicrobial activity against Streptococcus pneumoniae isolate 3346 by agar dilution method
Streptococcus pneumoniae [5] = experiment: Antimicrobial activity against Streptococcus pneumoniae isolate 3374 by agar dilution method; procedure, shortened: as §1
Streptococcus pneumoniae [6] = experiment: Antimicrobial activity against Streptococcus pneumoniae isolate 1424 by agar dilution method; procedure, shortened: as §1
Streptococcus pneumoniae [7] = experiment: Antimicrobial activity against Streptococcus pneumoniae isolate 3791 by agar dilution method; procedure, shortened: as §1
Streptococcus pneumoniae [8] = experiment: Antimicrobial activity against compound-resistant Streptococcus pneumoniae by agar dilution method
Procedure, shortened: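 Agar dilution on Mueller-Hinton agar with 5% sheep blood, inocula 10^4 CFU/spot. Panel of 45 drug-resistant serotype 19A pneumococci, plus 297 clinical strains grouped as penicillin-susceptible, -intermediate or -resistant (some macrolide- or levofloxacin-resistant, with defined mechanisms). Amoxicillin combined with clavulanate 1:2. S. pneumoniae ATCC 49619 quality control included in each run. MIC range, MIC50 and MIC90 reported.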

Streptococcus pneumoniae [9] = experiment: Antimicrobial activity against Streptococcus pneumoniae isolate 3481 by agar dilution method; procedure, shortened: as §1
Streptococcus pneumoniae [10] = experiment: Antimicrobial activity against Streptococcus pneumoniae isolate 3681 by agar dilution method; procedure, shortened: as §1
Streptococcus pneumoniae [11] = experiment: Antimicrobial activity against Streptococcus pneumoniae isolate 33 by agar dilution method; procedure, shortened: as §1
Streptococcus pneumoniae [12] = experiment: Antimicrobial activity against Streptococcus pneumoniae isolate 2688 by agar dilution method; procedure, shortened: as §1
Streptococcus pneumoniae [13] = experiment: Antimicrobial activity against Streptococcus pneumoniae isolate 1394 by agar dilution method
Streptococcus pneumoniae [14] = experiment: Antimicrobial activity against Streptococcus pneumoniae isolate 1146 by agar dilution method; procedure, shortened: as §1
Streptococcus pneumoniae [15] = experiment: Antimicrobial activity against Streptococcus pneumoniae isolate 1564 by agar dilution method
Streptococcus pneumoniae [16] = experiment: Antimicrobial activity against Streptococcus pneumoniae isolate 2880 by agar dilution method; procedure, shortened: as §1
Streptococcus pneumoniae [17] = experiment: Antimicrobial activity against Streptococcus pneumoniae isolate 37 by agar dilution method; procedure, shortened: as §1
Streptococcus pneumoniae [18] = experiment: Antimicrobial activity against Streptococcus pneumoniae isolate 3587 by agar dilution method
Streptococcus pneumoniae [19] = experiment: Antimicrobial activity against Streptococcus pneumoniae isolate 2874 by agar dilution method; procedure, shortened: as §1
Streptococcus pneumoniae [20] = experiment: Antimicrobial activity against compound-susceptible Streptococcus pneumoniae by agar dilution method; procedure, shortened: as §1
Streptococcus pneumoniae [21] = experiment: Antimicrobial activity against Streptococcus pneumoniae isolate 4747 by agar dilution method; procedure, shortened: as §1
Streptococcus pneumoniae [22] = experiment: Antimicrobial activity against Streptococcus pneumoniae isolate 1397 by agar dilution method; procedure, shortened: as §1
Streptococcus pneumoniae [23] = experiment: Antimicrobial activity against Streptococcus pneumoniae isolate 3275 by agar dilution method; procedure, shortened: as §1
Streptococcus pneumoniae [24] = experiment: Antimicrobial activity against Streptococcus pneumoniae isolate 24 by agar dilution method
Streptococcus pneumoniae [25] = experiment: Antimicrobial activity against Streptococcus pneumoniae isolate 1147 by agar dilution method; procedure, shortened: as §1
Streptococcus pneumoniae [26] = experiment: Antimicrobial activity against Streptococcus pneumoniae isolate 4755 by agar dilution method; procedure, shortened: as §1
Streptococcus pneumoniae [27] = experiment: Antimicrobial activity against Streptococcus pneumoniae isolate 3412 by agar dilution method; procedure, shortened: as §1
Streptococcus pneumoniae [28] = experiment: Antimicrobial activity against Streptococcus pneumoniae isolate 1055 by agar dilution method
Streptococcus pneumoniae [29] = experiment: Antimicrobial activity against Streptococcus pneumoniae isolate 3455 by agar dilution method
Streptococcus pneumoniae [30] = experiment: Antimicrobial activity against Streptococcus pneumoniae isolate 1384 by agar dilution method; procedure, shortened: as §1
Streptococcus pneumoniae [31] = experiment: Antimicrobial activity against Streptococcus pneumoniae isolate 2617 by agar dilution method; procedure, shortened: as §1
Streptococcus pneumoniae [32] = experiment: Antimicrobial activity against Streptococcus pneumoniae isolate 2686 by agar dilution method; procedure, shortened: as §1
Streptococcus pneumoniae [33] = experiment: Antimicrobial activity against Streptococcus pneumoniae isolate 3458 by agar dilution method
Streptococcus pneumoniae [34] = experiment: Antimicrobial activity against Streptococcus pneumoniae 19A by agar dilution method; procedure, shortened: as §1
Streptococcus pneumoniae [35] = experiment: Antimicrobial activity against Streptococcus pneumoniae 6 by time-kill analysis
Procedure, shortened: (§2)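 Time-kill in cation-adjusted Mueller-Hinton broth with 5% lysed horse blood; inocula 5 × 105 to 5 × 10^6 CFU/ml; drugs at MIC, 2× and 4× MIC; 35°C shaking water bath; viable counts at 0, 3, 6, 12, 24 h. Bactericidal = ≥3 log10 CFU/ml (99.9%) drop from original inoculum; 90%/99%/99.9% killing scored per strain.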

Streptococcus pneumoniae [36] = experiment: Antimicrobial activity against Streptococcus pneumoniae 12 by time-kill analysis; procedure, shortened: as §2
Streptococcus pneumoniae [37] = experiment: Antimicrobial activity against Streptococcus pneumoniae 9 by time-kill analysis
Procedure, shortened: as §2, with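 “12 and” for “12,”, “if” for “=”, “reduction” for “drop”, “90% and 99%” for “90%/99%/99.9%”, “also scored.” for “scored per strain.”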

Streptococcus pneumoniae [38] = experiment: Antimicrobial activity against Streptococcus pneumoniae 1 by time-kill analysis
Procedure, shortened: as §2, with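 “12 and” for “12,”, “if” for “=”, “reduction” for “drop”, “90% and 99%” for “90%/99%/99.9%”, “also scored.” for “scored per strain.”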

Streptococcus pneumoniae [39] = experiment: Antimicrobial activity against Streptococcus pneumoniae 2 by time-kill analysis; procedure, shortened: as §2
Streptococcus pneumoniae [40] = experiment: Antimicrobial activity against Streptococcus pneumoniae 10 by time-kill analysis; procedure, shortened: as §2
Streptococcus pneumoniae [41] = experiment: Antimicrobial activity against Streptococcus pneumoniae 3 by time-kill analysis; procedure, shortened: as §2
Streptococcus pneumoniae [42] = experiment: Antimicrobial activity against penicillin-resistant Streptococcus pneumoniae by agar dilution method; procedure, shortened: as §1
Streptococcus pneumoniae [43] = experiment: Antimicrobial activity against Streptococcus pneumoniae 11 by time-kill analysis; procedure, shortened: as §2
Streptococcus pneumoniae [44] = experiment: Antimicrobial activity against Streptococcus pneumoniae isolate 3263 by agar dilution method
Streptococcus pneumoniae [45] = experiment: Antimicrobial activity against Streptococcus pneumoniae 7 by time-kill analysis; procedure, shortened: as §2
Streptococcus pneumoniae [46] = experiment: Antimicrobial activity against Streptococcus pneumoniae 8 by time-kill analysis; procedure, shortened: as §2
Streptococcus pneumoniae [47] = experiment: Antimicrobial activity against penicillin-intermediate Streptococcus pneumoniae by agar dilution method
Streptococcus pneumoniae [48] = experiment: Antimicrobial activity against Streptococcus pneumoniae 4 by time-kill analysis; procedure, shortened: as §2
Streptococcus pneumoniae [49] = experiment: Antimicrobial activity against penicillin-susceptible Streptococcus pneumoniae by agar dilution method
Streptococcus pneumoniae [50] = experiment: Antimicrobial activity against Streptococcus pneumoniae 5 by time-kill analysis
Procedure, shortened: as §2, with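 “12 and” for “12,”, “if” for “=”, “reduction” for “drop”, “90% and 99%” for “90%/99%/99.9%”, “also scored.” for “scored per strain.”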

## CC1(C)S[C@@H]2[C@H](NC(=O)Cc3ccccc3)C(=O)N2[C@H]1C(=O)O [PENICILLIN G]
Streptococcus pneumoniae [1]
  MIC: 4 µg/mL (≈ 12 µM)
Streptococcus pneumoniae [2]
  MIC50: 0.25 µg/mL (≈ 0.748 µM)
  MIC90: 1 µg/mL (≈ 2.99 µM)
Streptococcus pneumoniae [3]
  MIC: 4 µg/mL (≈ 12 µM)
Streptococcus pneumoniae [4]
  MIC: 4 µg/mL (≈ 12 µM)
Streptococcus pneumoniae [5]
  MIC: 2 µg/mL (≈ 5.98 µM)
Streptococcus pneumoniae [6]
  MIC: 2 µg/mL (≈ 5.98 µM)
Streptococcus pneumoniae [7]
  MIC: 2 µg/mL (≈ 5.98 µM)
Streptococcus pneumoniae [8]
  MIC: 2 µg/mL (≈ 5.98 µM)
  MIC50: 2 µg/mL (≈ 5.98 µM)
  MIC90: 4 µg/mL (≈ 12 µM)
Streptococcus pneumoniae [9]
  MIC: 8 µg/mL (≈ 23.9 µM)
Streptococcus pneumoniae [10]
  MIC: 1 µg/mL (≈ 2.99 µM)
Streptococcus pneumoniae [11]
  MIC: 4 µg/mL (≈ 12 µM)
Streptococcus pneumoniae [12]
  MIC: 8 µg/mL (≈ 23.9 µM)
Streptococcus pneumoniae [13]
  MIC: 4 µg/mL (≈ 12 µM)
Streptococcus pneumoniae [14]
  MIC: 4 µg/mL (≈ 12 µM)
Streptococcus pneumoniae [15]
  MIC: 16 µg/mL (≈ 47.8 µM)
Streptococcus pneumoniae [16]
  MIC: 4 µg/mL (≈ 12 µM)
Streptococcus pneumoniae [17]
  MIC: 4 µg/mL (≈ 12 µM)
Streptococcus pneumoniae [18]
  MIC: 2 µg/mL (≈ 5.98 µM)
Streptococcus pneumoniae [19]
  MIC: 8 µg/mL (≈ 23.9 µM)
Streptococcus pneumoniae [20]
  MIC50: 0.03 µg/mL (≈ 0.0897 µM)
  MIC90: 0.06 µg/mL (≈ 0.179 µM)
Streptococcus pneumoniae [21]
  MIC: 4 µg/mL (≈ 12 µM)
Streptococcus pneumoniae [22]
  MIC: 2 µg/mL (≈ 5.98 µM)
Streptococcus pneumoniae [23]
  MIC: 1 µg/mL (≈ 2.99 µM)
Streptococcus pneumoniae [24]
  MIC: 4 µg/mL (≈ 12 µM)
Streptococcus pneumoniae [25]
  MIC: 4 µg/mL (≈ 12 µM)
Streptococcus pneumoniae [26]
  MIC: 8 µg/mL (≈ 23.9 µM)
Streptococcus pneumoniae [27]
  MIC: 2 µg/mL (≈ 5.98 µM)
Streptococcus pneumoniae [28]
  MIC: 2 µg/mL (≈ 5.98 µM)
Streptococcus pneumoniae [29]
  MIC: 4 µg/mL (≈ 12 µM)
Streptococcus pneumoniae [30]
  MIC: 4 µg/mL (≈ 12 µM)
Streptococcus pneumoniae [31]
  MIC: 1 µg/mL (≈ 2.99 µM)
Streptococcus pneumoniae [32]
  MIC: 4 µg/mL (≈ 12 µM)
Streptococcus pneumoniae [33]
  MIC: 4 µg/mL (≈ 12 µM)

## CO/N=C(\C(=O)N[C@@H]1C(=O)N2C(C(=O)O)=C(COC(N)=O)CS[C@H]12)c1ccco1 [CEFUROXIME]
Streptococcus pneumoniae [34]
  MIC50: 8 µg/mL (≈ 18.9 µM)
  MIC90: 16 µg/mL (≈ 37.7 µM)
Streptococcus pneumoniae [1]
  MIC: 4 µg/mL (≈ 9.43 µM)
Streptococcus pneumoniae [35]
  MIC: 0.5 µg/mL (≈ 1.18 µM)
Streptococcus pneumoniae [3]
  MIC: 4 µg/mL (≈ 9.43 µM)
Streptococcus pneumoniae [4]
  MIC: 4 µg/mL (≈ 9.43 µM)
Streptococcus pneumoniae [5]
  MIC: 8 µg/mL (≈ 18.9 µM)
Streptococcus pneumoniae [36]
  MIC: 4 µg/mL (≈ 9.43 µM)
Streptococcus pneumoniae [6]
  MIC: 16 µg/mL (≈ 37.7 µM)
Streptococcus pneumoniae [7]
  MIC: 8 µg/mL (≈ 18.9 µM)
Streptococcus pneumoniae [9]
  MIC: 8 µg/mL (≈ 18.9 µM)
Streptococcus pneumoniae [10]
  MIC: 4 µg/mL (≈ 9.43 µM)
Streptococcus pneumoniae [11]
  MIC: 4 µg/mL (≈ 9.43 µM)
Streptococcus pneumoniae [12]
  MIC: 32 µg/mL (≈ 75.4 µM)
Streptococcus pneumoniae [13]
  MIC: 16 µg/mL (≈ 37.7 µM)
Streptococcus pneumoniae [14]
  MIC: 8 µg/mL (≈ 18.9 µM)
Streptococcus pneumoniae [15]
  MIC: 64 µg/mL (≈ 151 µM)
Streptococcus pneumoniae [37]
  MIC: 0.25 µg/mL (≈ 0.589 µM)
Streptococcus pneumoniae [16]
  MIC: 4 µg/mL (≈ 9.43 µM)
Streptococcus pneumoniae [17]
  MIC: 4 µg/mL (≈ 9.43 µM)
Streptococcus pneumoniae [38]
  MIC: 0.03 µg/mL (≈ 0.0707 µM)
Streptococcus pneumoniae [39]
  MIC: 0.016 µg/mL (≈ 0.0377 µM)
Streptococcus pneumoniae [40]
  MIC: 0.25 µg/mL (≈ 0.589 µM)
Streptococcus pneumoniae [18]
  MIC: 8 µg/mL (≈ 18.9 µM)
Streptococcus pneumoniae [19]
  MIC: 8 µg/mL (≈ 18.9 µM)
Streptococcus pneumoniae [41]
  MIC: 1 µg/mL (≈ 2.36 µM)
Streptococcus pneumoniae [42]
  MIC50: 4 µg/mL (≈ 9.43 µM)
  MIC90: 16 µg/mL (≈ 37.7 µM)
Streptococcus pneumoniae [21]
  MIC: 8 µg/mL (≈ 18.9 µM)
Streptococcus pneumoniae [43]
  MIC: 4 µg/mL (≈ 9.43 µM)
Streptococcus pneumoniae [44]
  MIC: 4 µg/mL (≈ 9.43 µM)
Streptococcus pneumoniae [45]
  MIC: 4 µg/mL (≈ 9.43 µM)
Streptococcus pneumoniae [22]
  MIC: 8 µg/mL (≈ 18.9 µM)
Streptococcus pneumoniae [23]
  MIC: 2 µg/mL (≈ 4.71 µM)
Streptococcus pneumoniae [24]
  MIC: 2 µg/mL (≈ 4.71 µM)
Streptococcus pneumoniae [46]
  MIC: 8 µg/mL (≈ 18.9 µM)
Streptococcus pneumoniae [25]
  MIC: 8 µg/mL (≈ 18.9 µM)
Streptococcus pneumoniae [26]
  MIC: 8 µg/mL (≈ 18.9 µM)
Streptococcus pneumoniae [27]
  MIC: 4 µg/mL (≈ 9.43 µM)
Streptococcus pneumoniae [28]
  MIC: 4 µg/mL (≈ 9.43 µM)
Streptococcus pneumoniae [47]
  MIC50: 0.25 µg/mL (≈ 0.589 µM)
  MIC90: 4 µg/mL (≈ 9.43 µM)
Streptococcus pneumoniae [29]
  MIC: 4 µg/mL (≈ 9.43 µM)
Streptococcus pneumoniae [48]
  MIC: 16 µg/mL (≈ 37.7 µM)
Streptococcus pneumoniae [30]
  MIC: 4 µg/mL (≈ 9.43 µM)
Streptococcus pneumoniae [49]
  MIC50: 0.03 µg/mL (≈ 0.0707 µM)
  MIC90: 0.125 µg/mL (≈ 0.295 µM)
Streptococcus pneumoniae [31]
  MIC: 4 µg/mL (≈ 9.43 µM)
Streptococcus pneumoniae [50]
  MIC: 16 µg/mL (≈ 37.7 µM)
Streptococcus pneumoniae [32]
  MIC: 16 µg/mL (≈ 37.7 µM)
Streptococcus pneumoniae [33]
  MIC: 8 µg/mL (≈ 18.9 µM)
